The values below come from ChEMBL document CHEMBL4049418, “6-OH-Phenanthroquinolizidine Alkaloid and Its Derivatives Exert Potent Anticancer Activity by Delaying S Phase Progression” (J Med Chem, 2017).

Each structure is given as a SMILES string. The source made the active and inactive calls. The rule behind the calls is not given here.

Assay [1] relates to Bel-7402. The experiment in a line: Induction of DNA damage in human Bel7402 cells assessed as increase in CHK1 phosphorylation at Ser345 residue at 1 to 100 nM after 1 hr by Western blot analysis. The format is functional, cell-based. Summed up:
(§1)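 BEL-7402 cells (1.5 × 10⁵ per well, 12-well plates) exposed to compounds for 1 h. Phospho-Chk1 Ser345, phospho-Chk2 Thr68 and γH2AX detected by Western blot. Camptothecin at 1 μM served as the DNA-damage reference.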

The test system of assay [2] is Bel-7402. The experiment in a line: Induction of DNA damage in human Bel7402 cells assessed as increase in CHK2 phosphorylation at Thr68 residue at 1 to 100 nM after 1 hr by Western blot analysis. The format is functional, cell-based. The procedure, abridged: as §1

For `COc1cc2c3c(c4ccc(O)cc4c2cc1OC)CN1CCCC[C@@H]1C3`, the result with Bel-7402 [1] and with Bel-7402 [2] was inactive.
